Results as given in ChEMBL document CHEMBL3272120, “2,5,5-Trimethylthiazolidine-4-carboxylic acid, a D(-)-penicillamine-directed pseudometabolite of ethanol. Detoxication mechanism for acetaldehyde” (1978).
Activity calls are given as the source filed them. The calls are words filed in the database; no cut-off is given here.

Experiments:
Rattus norvegicus [1] = experiment: Detoxification of acetaldehyde in aldehyde dehydrogenase inhibitor disuifiram/ethanol-treated rat assessed as reduction of blood acetaldehyde level at 8 mmol/kg, ip administered 1 hr prior to ethanol treatment measured after 1 hr by head space gas chromatographic analysis
Rattus norvegicus [2] = experiment: (§1) Detoxification of acetaldehyde in aldehyde dehydrogenase inhibitor disuifiram/ethanol-1-[14C]-treated Sprague-Dawley rat assessed as [14C]-3-acetyl-2-methylthiazolidine-4-carboxylic acid excretion in urine by measuring administered dose of ethanol-1-[14C] at 8.3 mmol/kg, ip administered 1 hr prior to 65 mmol/kg ethanol-1-[14C] treatment measured for 24 hrs by inverse isotope dilution method in presence of Ac2O relative to control; type: functional; set-up: scale not given: the % may be the effect or the level left
In short: (§2)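 Male Sprague-Dawley rats (190–280 g), given the test agent 1 h before ethanol-1-14C (65 mmol/kg, 200 mg/mL in isotonic saline, 0.8–1.4 μCi/rat), or at the same time as it for the simultaneous-dosing lines. Held in metabolism cages for 24 h. Urine plus washings were filtered and 400 mg unlabeled carrier added. The mix was acetylated with Ac2O, purified by preparative TLC and recrystallized from EtOAc to constant specific activity. Radioactivity was then scintillation counted.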

Rattus norvegicus [3] = experiment: as §1, with “ethanol-1-[14C]-treated” for “aldehyde dehydrogenase inhibitor disuifiram/ethanol-1-[14C]-treated”, “acid” for “acid excretion”, “10” for “8.3”; type: functional
In short: as §2

Rattus norvegicus [4] = experiment: as §1, with “ethanol-1-[14C]-treated” for “aldehyde dehydrogenase inhibitor disuifiram/ethanol-1-[14C]-treated”, “7.4” for “8.3”, “po” for “ip”; type: functional
In short: as §2

Rattus norvegicus [5] = experiment: (§3) Detoxification of acetaldehyde in ethanol-1-[14C]-treated Sprague-Dawley rat assessed as [14C]-3-acetyl-2,5,5-trimethylthiazolidine-4-carboxylic acid excretion in urine by measuring administered dose of ethanol-1-[14C] at 8 mmol/kg, po administered with 65 mmol/kg ethanol-1-[14C] measured for 24 hrs by inverse isotope dilution method in presence of Ac2O relative to control; type: functional
In short: as §2

Rattus norvegicus [6] = experiment: as §1, with “pyrogallol/ethanol-1-[14C]-treated” for “disuifiram/ethanol-1-[14C]-treated”, “[14C]-3-acetyl-2,5,5-trimethylthiazolidine-4-carboxylic” for “[14C]-3-acetyl-2-methylthiazolidine-4-carboxylic”, “8.1” for “8.3”; type: functional; set-up: scale not given: the % may be the effect or the level left
In short: as §2

Rattus norvegicus [7] = experiment: (§4) Detoxification of acetaldehyde in ethanol-1-[14C]-treated Sprague-Dawley rat assessed as [14C]-3-acetyl-2,5,5-trimethylthiazolidine-4-carboxylic acid excretion in urine by measuring administered dose of ethanol-1-[14C] at 8.1 mmol/kg, po administered 1 hr prior to 65 mmol/kg ethanol-1-[14C] treatment measured for 24 hrs by inverse isotope dilution method in presence of Ac2O relative to control; type: functional
In short: as §2

Rattus norvegicus [8] = experiment: as §4, with “aldehyde dehydrogenase inhibitor disuifiram/ethanol-1-[14C]-treated” for “ethanol-1-[14C]-treated”; type: functional; set-up: scale not given: the % may be the effect or the level left
In short: as §2

Rattus norvegicus [9] = experiment: as §1, with “pargyline/ethanol-1-[14C]-treated” for “disuifiram/ethanol-1-[14C]-treated”, “[14C]-3-acetyl-2,5,5-trimethylthiazolidine-4-carboxylic” for “[14C]-3-acetyl-2-methylthiazolidine-4-carboxylic”, “8.1” for “8.3”; type: functional; set-up: scale not given: the % may be the effect or the level left
In short: as §2

Rattus norvegicus [10] = experiment: as §4, with “ip” for “po”; type: functional
In short: as §2

Rattus norvegicus [11] = experiment: as §1, with “[14C]-3-acetyl-2,5,5-trimethylthiazolidine-4-carboxylic” for “[14C]-3-acetyl-2-methylthiazolidine-4-carboxylic”, “2” for “8.3”, “first dose at 0.25 hrs” for “1 hr”, “43.5” for “65”, “treatment followed by 4 doses of compound at 0.75 hrs, 3 hrs, 5 hrs, 7 hrs” for “treatment”; type: functional; set-up: scale not given: the % may be the effect or the level left
Rattus norvegicus [12] = experiment: as §3, with “8.1” for “8”; type: functional
In short: as §2

## NC(CCS)C(=O)O (racemic)
Rattus norvegicus [1]
  Activity: inactive

## NC(CCSSCCC(N)C(=O)O)C(=O)O (racemic)
Rattus norvegicus [1]
  Activity: inactive

## NC1CCSC1=O (racemic)
Rattus norvegicus [1]
  Activity: inactive

## N[C@@H](CS)C(=O)O (stereo in doubt)
Rattus norvegicus [1]
  Activity: inactive

## N[C@@H](CS)C(=O)O (stereo in doubt; 2)
Rattus norvegicus [1]
  Activity: inactive

## N[C@@H](CS)C(=O)O (stereo in doubt; 2) [CYSTEINE]
Rattus norvegicus [2]
  Activity: 0%
Rattus norvegicus [3]
  Activity: 0%

## CC(=O)N[C@@H](CS)C(=O)O [ACETYLCYSTEINE]
Rattus norvegicus [4]
  Activity: 0%
Rattus norvegicus [1]
  Activity: inactive

## CC(=O)NC(C(=O)O)C(C)(C)S (centres undefined) [N-ACETYL PENICILLAMINE]
Rattus norvegicus [1]
  Activity: inactive
Rattus norvegicus [5]
  Activity: 0%

## CC(C)(S)[C@@H](N)C(=O)O [PENICILLAMINE]
Rattus norvegicus [6]
  Activity: 1.1%
Rattus norvegicus [7]
  Activity: 1.2%
Rattus norvegicus [8]
  Activity: 2.7%
Rattus norvegicus [9]
  Activity: 3.3%
Rattus norvegicus [10]
  Activity: 0.5%
Rattus norvegicus [1]
  Activity: Active
Rattus norvegicus [11]
  Activity: 7.6%
Rattus norvegicus [12]
  Activity: 0.4%
